This is an account of results in ChEMBL document CHEMBL1124173, “Enantiomers of 7-(2,3-epoxypropoxy)actinomycin D as dual-action DNA-acting antitumor agents” (J Med Chem, 1988).

Assay [1] is described as follows: Molar ratio of DNA to total amount of compound that is bound both intercalatively and covalently to calf thymus DNA helix. It counts as functional. In outline: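 [3H]Drug and purified calf thymus DNA dialyzed at 37 °C in Tris HCl pH 7.4 (20 mM per footnote; 25 mM in methods). Equilibrated complex precipitated twice with ethanol to remove unbound drug. Molar DNA/drug ratio based on total bound drug, intercalative plus covalent.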

The nature of assay [2]: ratio of DNA to compound bound entirely by covalent bonding to DNA base. It counts as functional. In outline:
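[3H]Drug and purified calf thymus DNA dialyzed at 37 °C in Tris HCl buffer; complex twice ethanol-precipitated to remove unbound drug. Molar DNA/drug ratio calculated from drug bound only covalently to DNA bases.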

Assay [3] has as its system L1210. Nature of the assay: Inhibition of synthesis of [5-3H]-uridine into RNA in L1210 cells. In kind it is functional, cell-based, Mus musculus. Particulars: l1210. In outline: (§1)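 Actively growing L1210 cells in vitro. Incorporation of [5-3H]uridine into RNA, or [methyl-14C]thymidine into DNA, compared with untreated cells. IC50 is micromolar drug concentration giving 50% reduction in incorporation rate.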

For assay [4], the system named is L1210. In words: Inhibition of synthesis of [methyl-14C] thymidine into DNA, in L1210 cells. Particulars: Mus musculus, L1210. It counts as functional, cell-based, Mus musculus. In short, it runs like this:
as §1

Assay [5] is filed under the species Mus musculus. In words: Antitumor activity measured as % increase in life span, against C26 colon carcinoma. It counts as functional. In short, it runs like this:
(§2)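 C26 primary colon carcinoma cells (trypan blue excluding, 2.5 × 10^5 cells/mouse) implanted in CDF1 mice on day 0. Drug given ip on days 1, 5 and 9 in 0.1 mL 5% v/v Me2SO-saline at optimal dose. Read-out is median survival time; %ILS is drug-treated over control, excluding survivors. Sixty-day survivors are counted.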

The test system of assay [6] is Mus musculus. Nature of the assay: Antitumor activity measured as % increase in life span, for ip administration of compound and ip inoculation of B16 melanoma. It counts as functional. In outline:
(§3)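 B16 brei (tumor weight/Hank's balanced salt solution 1:5, 0.2 mL) implanted sc or ip into groups of nine BDF1 mice on day 0. Drug given iv on day 1 (sc tumor) or ip on days 1, 5 and 9 (ip tumor), in 0.1 mL 5% v/v Me2SO-saline. Read-out is median survival time and %ILS versus untreated controls, excluding sixty-day survivors.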

The species named for assay [7] is Mus musculus. In words: Antitumor activity measured as optimal dose, against C26 colon carcinoma. In kind it is functional. In outline:
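Primary colon C26 carcinoma cells (trypan blue excluding, 2.5 × 10^5 cells/mouse) implanted in CDF1 mice on day 0. Drug given ip on days 1, 5 and 9 in 0.1 mL 5% v/v Me2SO-saline. Optimal dose in […]; %ILS and 60-day survivors scored.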

The test system of assay [8] is Mus musculus. In words: Antitumor activity measured as median survival time, for ip administration and ip inoculation of B16 melanoma. It counts as functional. In short, it runs like this:
as §3

The species named for assay [9] is Mus musculus. Nature of the assay: Antitumor activity measured as median survival time, against C26 colon carcinoma. In kind it is functional. In outline:
as §2

Assay [10] deals with Mus musculus. In words: Antitumor activity measured as median survival time, for iv administration and sc inoculation of B16 melanoma.
Assay [11] deals with Mus musculus. In words: Antitumor activity measured as % increase in life span, for iv administration of compound and sc inoculation of B16 melanoma.

As to `Cc1c2oc3c(C)c(OCC4CO4)cc(C(=O)N[C@@H]4C(=O)N[C@@H](C(C)C)C(=O)N5CCC[C@H]5C(=O)N(C)CC(=O)N(C)[C@@H](C(C)C)C(=O)O[C@H]4C)c3nc-2c(C(=O)N[C@@H]2C(=O)N[C@@H](C(C)C)C(=O)N3CCC[C@H]3C(=O)N(C)CC(=O)N(C)[C@@H](C(C)C)C(=O)O[C@H]2C)c(N)c1=O` (stereo in doubt), the Ratio in assay [1] stood at 32; in [2], 520.

A word on the IC50: it is the concentration at which inhibition is half-maximal. Lower therefore signals greater potency in that assay. Take `Cc1c2oc3c(C)c(OCC4CO4)cc(C(=O)N[C@@H]4C(=O)N[C@H](C(C)C)C(=O)N5CCC[C@H]5C(=O)N(C)CC(=O)N(C)[C@@H](C(C)C)C(=O)O[C@@H]4C)c3nc-2c(C(=O)N[C@@H]2C(=O)N[C@H](C(C)C)C(=O)N3CCC[C@H]3C(=O)N(C)CC(=O)N(C)[C@@H](C(C)C)C(=O)O[C@@H]2C)c(N)c1=O` (stereo in doubt; 3b): the half-inhibitory concentration (IC50) turned out to be 24 nM with L1210 [3] and 80 nM with L1210 [4].

For the molecule `Cc1c2oc3c(C)c(OC[C@H]4CO4)cc(C(=O)N[C@@H]4C(=O)N[C@H](C(C)C)C(=O)N5CCC[C@H]5C(=O)N(C)CC(=O)N(C)[C@@H](C(C)C)C(=O)O[C@@H]4C)c3nc-2c(C(=O)N[C@@H]2C(=O)N[C@H](C(C)C)C(=O)N3CCC[C@H]3C(=O)N(C)CC(=O)N(C)[C@@H](C(C)C)C(=O)O[C@@H]2C)c(N)c1=O`, half-maximal inhibition in the assay with L1210 [4] (IC50) required 60 nM.

For orientation: ILS means how much longer treated animals lived than controls. A lower ILS goes with a small benefit in survival. Take `COc1cccc2c1C(=O)c1c(O)c3c(c(O)c1C2=O)C[C@@](O)(C(=O)CO)C[C@@H]3O[C@H]1C[C@H](N)[C@H](O)[C@H](C)O1` [DOXORUBICIN]: the figures for the ILS in the assay listed under Mus musculus [5], in the assay with Mus musculus [6] and with Mus musculus [11] were 118%, 224% and 79%, respectively. The Dose in the assay listed under Mus musculus [7] worked out at 2.5 mg/kg. The MST is 60 days with Mus musculus [8], 48 days in the assay listed under Mus musculus [9] and 59 days with Mus musculus [10].

For `Cc1c2oc3c(C)c(OC[C@H]4CO4)cc(C(=O)N[C@@H]4C(=O)N[C@@H](C(C)C)C(=O)N5CCC[C@H]5C(=O)N(C)CC(=O)N(C)[C@@H](C(C)C)C(=O)O[C@H]4C)c3nc-2c(C(=O)N[C@@H]2C(=O)N[C@@H](C(C)C)C(=O)N3CCC[C@H]3C(=O)N(C)CC(=O)N(C)[C@@H](C(C)C)C(=O)O[C@H]2C)c(N)c1=O`, the Ratio in assay [1] amounted to 30; in [2], 500.
